Measurements from the RNAGym collection of RNA variant scans (doi:10.1126/science.aae0568).
This sample holds only a part of the variants without activity.

B1: tRNA (parent)
chain: GUUCCGUUGGCGUAAUGGUAACGCGUCUCCCUCCUAAGGAGAAGACUGCGGGUUCGAGUCCCGUACGGAACG

Variants of: B1
Assay: yeast fitness relative to wild type (ratio to wild type); higher = fitter; tRNA-Arg(CCU), competitive growth, 37 C, YPD
How it was run: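 Changes in genotype frequencies gave Darwinian fitness relative to wild type. Frequencies were read by 100-nucleotide paired-end sequencing of gene amplicons before and after pooled Saccharomyces cerevisiae strains, carrying tRNA-Arg(CCU) gene variants at the native locus, were competed in YPD at 37°C for 24 hours in six replicates. A genotype was kept only with ≥ 100 starting reads, and estimates < 0.5 were set to 0.5.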

| Variant | yeast fitness |
| --- | --- |
| A45C U59G | 0.713 |
| G44U A70C | 0.813 |
| A43C A45G G48A G58A A65U | ≤ 0.5 |
| G44A A45G G51C C66U A69C | 0.576 |
| A42G U54A U59A | 0.541 |
| A42U G48A A65U | 0.706 |
| G44A C46U G58A | 0.687 |
| A43U G50A A57G | ≤ 0.5 |
| A43C U54C | 0.876 |
| A42G G58C A70U | 0.748 |
| A43C A70C | 0.897 |
| A42U A57C | 0.681 |
| A42U A57G | 0.905 |
| G44A C55U U64A A69C | ≤ 0.5 |
| A42U G52A C62U | 0.754 |
| A45C C49U G63A | 0.74 |
| A42U C62A A70C | 0.581 |
| A42U C46G G52C C62A | ≤ 0.5 |
| A43G G44A G56C C62U | ≤ 0.5 |
| A43U C60G C66U | 0.534 |
| A42U C55U C66U | ≤ 0.5 |
| A42U A69C | 0.959 |
| A42U A69G | 1.11 |
| A43G A69C | 0.935 |

| Variant | yeast fitness |
| --- | --- |
| A43U G63A | 0.895 |
| G44C G50C A70C | 0.573 |
| A45C U54G | 0.605 |
| A45C U59C A70C | 0.741 |
| A43C G50A G67A | ≤ 0.5 |
| G44C G52A A69G | ≤ 0.5 |
| A45C C66G | 0.586 |
| A43C A45U C49G C61U | ≤ 0.5 |
| A42U U54A G58C | 0.599 |
| A45C C46G C49A A69U | ≤ 0.5 |
| A43G C61U A65U | 0.567 |
| A43C C55G | 0.641 |
| A43C C55A | 0.588 |
| A43C C55U | 0.721 |
| A43G G58C C62U | 0.537 |
| G44C C55U | 0.731 |
| G44C C66U A70C | 0.88 |
| A42U G51C C62U C66U | 0.708 |
| A43G A57C | 0.525 |
| A43G U59C A70C | 0.658 |
| A42U C61G A65U | ≤ 0.5 |
| A43C C55A A57C | ≤ 0.5 |
| A43U G58C | 0.892 |
| G44A U64G | 0.694 |

| Variant | yeast fitness |
| --- | --- |
| G44C G68A | 0.937 |
| A43U U47A | 0.799 |
| A45C G48C G50A U53C C66A | ≤ 0.5 |
| A43U G48C C55U | ≤ 0.5 |
| A43U C60G C61U | ≤ 0.5 |
| A42U C49U G51A | 0.665 |
| A43U C62U | 1.01 |
| A43U C62G | 0.805 |
| A43U G56A A70U | 0.948 |
| A45G A57C | 0.668 |
| A43U G48C C60A U64A | ≤ 0.5 |
| A43G C55U | 0.711 |
| A43G C55A | 0.599 |
| A43G C60A C66G | ≤ 0.5 |
| A43C G52A C55U C60A | ≤ 0.5 |
| A43G G67C | 0.872 |
| A43U A65G C66U | 0.794 |
| A42U A43U A57G | 0.534 |
| A43C C49G | 0.639 |
| A43C C49A | 0.631 |
| A42U A57G G58A A70U | ≤ 0.5 |
| A43G G63A | 0.745 |
| A45C G58A C62U A69C | 0.59 |
| A43C C61A | 0.776 |

| Variant | yeast fitness |
| --- | --- |
| A43C C61U | 0.956 |
| A43G A45U C46U | 0.604 |
| A43C C62U A65U | 0.591 |
| A43C A45G A69C | 0.643 |
| A43U A70U | 1.06 |
| A42G U54G | 0.562 |
| A43C C46A G67A | 0.538 |
| A42U C66U | 0.793 |
| A45C U47C C49U | 0.806 |
| G44A G56A U59A | 0.575 |
| A43C A45U | 0.973 |
| A43C A45G | 1.02 |
| G44C G58C C66U | 0.653 |
| A43G G56A | 0.86 |
| A42U G63U | 0.701 |
| A42U G63A | 0.868 |
| G44C U54C C66U | 0.601 |
| A43U A45G C55G | ≤ 0.5 |
| A43C G44A | 1.01 |
| A43G U53C | 0.84 |
| A45C C46A C62A | 0.603 |
| A43C C62A G63A C66G A69G | ≤ 0.5 |
| G44A C49U C62A G67C | ≤ 0.5 |
| A43G C55U C66G | 0.626 |

| Variant | yeast fitness |
| --- | --- |
| G44C A57U | 0.554 |
| A43U G48A U64C | 0.751 |
| G44C C60G | 0.59 |
| A43G G48C | 0.829 |
| A42U C61U C62U | 0.612 |
| G44C C62U | 0.902 |
| A42U G52A | 0.808 |
| A42U | 0.978 |
| A43C G67U | 0.849 |
| A43C C46U G56C | 0.506 |
| G44C U54C U64A G68A | ≤ 0.5 |
| G44A C61G | 0.597 |
| A43C G68C | 0.72 |
| A43G C55U C61U | 0.543 |
| G44C | 0.985 |
| G44A | 0.982 |
| G44U | 1.01 |
| A42U G63A G68C | 0.544 |
| A42G U47A | 0.785 |
| A43U C49A | 0.756 |
| A43U C49U | 1.09 |
| A43G G63U U64A | 0.567 |
| A45C C61A | 0.797 |
| A45C C61U | 0.992 |

| Variant | yeast fitness |
| --- | --- |
| A42U G51C | 0.567 |
| A42U A65G C66G G68A | 0.551 |
| A42U G50C U53A | ≤ 0.5 |
| A43U U64C | 1.02 |
| A45C U64C A65C | 0.965 |
| A43G A45G C55U G68A | ≤ 0.5 |
| G44A G56C C62U | 0.695 |
| G44A C46A | 0.835 |
| G44A C46G | 0.928 |
| A42U C49G C55A | ≤ 0.5 |
| A45C G51C U64C | ≤ 0.5 |
| G44C C60G A65G | 0.617 |
| G44A C55U A69C | 0.585 |
| A42U G51A C60G G63A | ≤ 0.5 |
| A43U C46G U54A | 0.538 |
| A45C C60A | 0.62 |
| A42U U59C U64A | ≤ 0.5 |
| A43U A45G | 0.852 |
| A45C A69U | 0.959 |
| A45C G63A | 0.85 |
| A45C G52A A69C | 0.568 |
| G44A C55G | 0.558 |
| G44A G51C | 0.572 |
| A42G G56A | 0.87 |

| Variant | yeast fitness |
| --- | --- |
| A43C U47A G58C | 0.689 |
| G44A C66G | 0.641 |
| G44C A45G G67A | 0.695 |
| A45C G52A U53C G58A C62G | ≤ 0.5 |
| A42U A45U | 1.09 |
| A42U A45G | 0.918 |
| G44C C61A | 0.583 |
| A43C A57C A69U | ≤ 0.5 |
| A43U C49G C61U | ≤ 0.5 |
| A43C G52A A69U | 0.508 |
| G44A A45C C49U C61G | ≤ 0.5 |
| G44C U54A C61A | 0.561 |
| A45C G48C A69U | 0.675 |
| A43C C49G C61A | 0.702 |
| A42U G48C C61A | 0.643 |
| A45C G50A A57G | 0.665 |
| G44A G58A | 0.955 |
| G44A G58C | 0.911 |
| A43G U47C C62U | 0.644 |
| A42U A57C A65U | 0.589 |
| G44A A69U | 1.06 |
| A42U A43G | 0.88 |
| A43G C61U | 0.887 |
